The array DNA melting data of Ke et al. (doi:10.1101/2024.01.08.574731)

Tests used:
[1] = folding enthalpy; higher = less favourable; fluorescence melt of hairpins on a sequencing array, two-state fit; conditions: sodium 0.088 M
Procedure, shortened: (§1)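 Cy3 signals were normalised both to pre-quench Cy3 and to control constructs. They came from library hairpins carrying annealed Cy3 and quencher oligos on a sequenced MiSeq flow cell, imaged in 50 mM Na-HEPES pH 8.0, 25 mM NaCl, in 2.5 °C steps up to 60 °C. Bootstrapped two-state fits gave melting temperature and folding enthalpy, and four replicates were combined by inverse variance. Fitted temperatures were then raised by 9.35 °C to match UV melts.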

[2] = melting temperature; fluorescence melt of hairpins on a sequencing array, two-state fit, raised by 9.35 °C to match UV melts; conditions: sodium 0.088 M
Procedure, shortened: as §1

Sequence | folding enthalpy [1] [kcal/mol] | Tm [2] [°C]
GAACCCGAAAGGGCGTTC ((((((....)))..))) | -11.9 | 33.7
GAACCCGAAAGGGCTTC ((((((....))).))) | -15 | 46.3
GAACGCCCGAAAGGGTTC (((..(((....)))))) | -10.8 | 30.3
GAACGCGAAAGCGCTTTC ((((((....)))..))) | -8.13 | 29.7
GAACGCGAAAGCGGCTTC ((((((....)))..))) | -14.9 | 53.3
GAACGCGAAAGCGGTTC ((((((....))).))) | -14.3 | 57.3
GAACGCGAAAGCGTTTTC ((((((....)))..))) | -11.6 | 56.6
GAACGCGGAAACACGTTC (((((.(....).))))) | -45.6 | 48.1
GAACGGGGAAACCTGTTC ((((.((....)).)))) | -32.4 | 49
GAACTCGGAAACGAGCTC ((.((((....)))).)) | -19 | 42.2
GAACTCGGAAACGAGTCC (.(((((....))))).) | -14.6 | 43.4
GAACTCGGAAACGGGTTC ((((.((....)).)))) | -35.1 | 50.4
GAACTGAAAAGTTC (((((....))))) | -24.3 | 46.6
GAACTGGGAAACCGGTTC ((((.((....)).)))) | -39.6 | 50.1
GAACTGGGAAACTGGTTC ((((..(....)..)))) | -25.8 | 33.3
GAAGAACCGAAAGGTTTC (((..(((....)))))) | -11.5 | 33
GAAGAAGGAAACTCCTTC ((((.((....)).)))) | -19.2 | 30.7
GAAGACGAAAGTCCTTTC ((((((....)))..))) | -11.6 | 29.6
GAAGACGAAAGTCGATTC ((((((....)))..))) | -24.1 | 47.4
GAAGACGAAAGTCTCTTC ((((((....)))..))) | -23.9 | 51.6
GAAGACGGAAACGCCTTC ((((.((....)).)))) | -26.5 | 45.6
GAAGACGGAAACGTCTCC (.(((((....))))).) | -12.6 | 39.3
GAAGATACGAAAGTATTC (((..(((....)))))) | -8.74 | 27.7

Sequence | folding enthalpy [1] [kcal/mol] | Tm [2] [°C]
GAAGCACGAAAGTGATTC (((.(((....))).))) | -35.1 | 60
GAAGCAGGAAACCGCTTC (((((.(....).))))) | -30.4 | 47.1
GAAGCCGAAAGGCAATTC ((((((....)))..))) | -13.7 | 39.6
GAAGCCGAAAGGCATTC ((((((....))).))) | -11.1 | 40.6
GAAGCCGGAAACAGCTTC (((((.(....).))))) | -29.2 | 42.8
GAAGCGCCGAAAGGCTTC (((..(((....)))))) | -10.5 | 32.3
GAAGCGGCGAAAGCCTTC (((..(((....)))))) | -10.2 | 28.5
GAAGCTGGAAACAGCCTC ((.((((....)))).)) | -13.8 | 32.6
GAAGGACGAAAGTCGTTC (((.(((....))).))) | -37.1 | 51.9
GAAGGACGAAAGTCTTTC (((.(((....))).))) | -25 | 46.3
GAAGGAGGAAACCCCTTC (((((.(....).))))) | -31.3 | 36.9
GAAGGAGGAAACTCCTTC (((((((....))))))) | -33.6 | 58.3
GAAGGCCGAAAGGCGTTC (((.(((....))).))) | -26.3 | 57
GAAGGCGAAAGCCCCTTC ((((((....)))..))) | -9.89 | 35.1
GAAGGCGAAAGCCCGTTC ((((((....)))..))) | -12 | 27.2
GAAGGCGAAAGCCGCTTC ((((((....)))..))) | -13.6 | 56.2
GAAGGCGAAAGCCGGTTC ((((((....)))..))) | -9.54 | 43.4
GAAGGCGAAAGCCGTTC ((((((....))).))) | -8.18 | 43
GAAGGGACGAAAGTCTTC (((..(((....)))))) | -11.8 | 26.7
GAAGGGGGAAACCCCCTC ((.((((....)))).)) | -12.7 | 42.4
GAAGGTGGAAACACTTTC (((.(((....))).))) | -24.9 | 38
GAAGGTGGAAACGCCTTC (((((.(....).))))) | -31.9 | 51.9
GAAGTCGGAAACGACCTC ((.((((....)))).)) | -13.6 | 37.2

Sequence | folding enthalpy [1] [kcal/mol] | Tm [2] [°C]
GAAGTGAAAACTTC (((((....))))) | -23.2 | 43.1
GAAGTGGCGAAAGCCTTC (((..(((....)))))) | -11.4 | 31.4
GAAGTTGGAAACAACCTC ((.((((....)))).)) | -15 | 27.4
GAAGTTGGAAACAACTTC (((((((....))))))) | -41.2 | 57.3
GAAGTTGGAAACAGCTTC ((((.((....)).)))) | -38.7 | 44.4
GAATAACCGAAAGGTTTC (((..(((....)))))) | -15.1 | 25.6
GAATAACGAAAGTTTTTC (((.(((....))).))) | -28.6 | 32
GAATAAGAAATTATTC ((((((....)))))) | -10.4 | 31.9
GAATACGAAAGTAATTC ((((((....))).))) | -13.6 | 34.1
GAATACGAAAGTATTC ((((((....)))))) | -34.4 | 55.5
GAATACGGAAACGTGTTC (((.(((....))).))) | -33.2 | 47.1
GAATAGACGAAAGTCTTC (((..(((....)))))) | -11.8 | 26.1
GAATAGCGAAAGCTGTTC (((.(((....))).))) | -39.9 | 51.5
GAATAGCGAAAGCTTTTC (((.(((....))).))) | -20.6 | 36.6
GAATAGGAAACTATTC ((((((....)))))) | -31 | 40.7
GAATATGAAAATATTC ((((((....)))))) | -24.6 | 39.8
GAATATGGAAACGTATTC (((((.(....).))))) | -25.3 | 34.2
GAATCACGAAAGTGCTTC (((.(((....))).))) | -20.8 | 38.5
GAATCACGAAAGTGTTTC (((.(((....))).))) | -24.7 | 41.5
GAATCCGAAAGGACCTTC ((((((....)))..))) | -12.7 | 30.3
GAATCCGAAAGGAGTTC ((((((....))).))) | -15.9 | 35.3
GAATCCGAAAGGATATTC ((((((....)))..))) | -13.1 | 33.6
GAATCGCGAAAGCGTTC (((.(((....)))))) | -12.3 | 42

Sequence | folding enthalpy [1] [kcal/mol] | Tm [2] [°C]
GAATCGGGAAACCGACTC ((.((((....)))).)) | -20.4 | 35.1
GAATGAGGAAACTCGTTC (((.(((....))).))) | -32.3 | 43.9
GAATGCCGAAAGGCCTTC (((.(((....))).))) | -17 | 41.3
GAATGCCGAAAGGCTTC (((.(((....)))))) | -13.2 | 43.6
GAATGCGAAAGCAACTTC ((((((....)))..))) | -13 | 36
GAATGCGAAAGCACTTTC ((((((....)))..))) | -10.4 | 28.9
GAATGCGAAAGCAGTTTC ((((((....)))..))) | -11.7 | 31.3
GAATGCGAAAGCATCTTC ((((((....)))..))) | -23.4 | 53
GAATGCGGAAACGCATTC (((((((....))))))) | -39.1 | 67.5
GAATGGCGAAAGCCCTTC (((.(((....))).))) | -20 | 38.4
GAATGGGGAAACTCATTC (((((.(....).))))) | -32.4 | 40.1
GAATGTGCGAAAGCATTC (((..(((....)))))) | -9.5 | 29.3
GAATGTGGAAACATATTC ((((.((....)).)))) | -33.2 | 35.1
GAATTACGAAAGTATTTC (((.(((....))).))) | -19.6 | 35.2
GAATTCCCGAAAGGGTTC (((..(((....)))))) | -13 | 28
GAATTGCGAAAGCACTTC (((.(((....))).))) | -21.1 | 40.7
GAATTGCGAAAGCATTC (((.(((....)))))) | -13.6 | 36.1
GAATTGCGAAAGCATTTC (((.(((....))).))) | -21.7 | 44.8
GAATTGGGAAACCGATTC ((((.((....)).)))) | -36.4 | 43.4
GAATTTGGAAACAAATCC (.(((((....))))).) | -13.9 | 29.2
GACAAACGAAAGTTGTC (((.(((....)))))) | -29.1 | 48.2
GACAAAGAAATTTGTC ((((((....)))))) | -27.6 | 43.4
